Values after ≈ are worked out from the molar mass of the structure shown.
What was measured:
Hepatitis C virus [1] = assay: Antiviral activity against Hepatitis C virus genotype 1a clinical isolate RO-38 expressing NS5B assessed as inhibition of viral replication after 4 days by luciferase reporter gene assay; assay type: functional, organism-based, Hepacivirus hominis; conditions: genotype 1a clinical isolate RO-38, 96 h
[2] = Half life in Beagle dog at 1 mg/kg, iv; assay type: ADME, organism-based, Canis lupus familiaris; set-up: dose 1 mg/kg, route intravenous; conditions: in vivo
Procedure, shortened: (§1)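 Single intravenous bolus via tail vein or jugular cannula of dual-cannulated animals, vehicle 2% dimethyl acetamide/20% PEG400/23.4% HPBCD. EDTA blood typically taken at 0.08, 0.25, 0.5, 1, 2, 4, 6, 8 and 24 h from the remaining cannulas. Plasma drug measured by LC/MS/MS following acetonitrile protein precipitation.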

Hepatitis C virus [3] = assay: Ratio of EC50 for Hepatitis C virus genotype 1b Con1 in presence of human serum to EC50 for Hepatitis C virus genotype 1b Con1; assay type: functional, Hepacivirus hominis, isolate Con1
[4] = Clearance in Beagle dog at 1 mg/kg, iv; assay type: ADME, organism-based, Canis lupus familiaris; set-up: dose 1 mg/kg, route intravenous; conditions: in vivo; procedure, shortened: as §1
[5] = Volume of distribution at steady state in Wistar/Han rat at 3 mg/kg, iv; assay type: ADME, organism-based; set-up: dose 3 mg/kg, route intravenous; conditions: in vivo, read-out: Vdss; procedure, shortened: as §1
Hepatitis C virus [6] = assay: Antiviral activity against Hepatitis C virus genotype 1b Con1 expressing NS5B assessed as inhibition of viral replication after 4 days by luciferase reporter gene assay; assay type: functional, organism-based, Hepacivirus hominis; conditions: isolate Con1, 96 h
Hepatitis C virus [7] = assay: Antiviral activity against Hepatitis C virus genotype 1a clinical isolate RO-33 expressing NS5B assessed as inhibition of viral replication after 4 days by luciferase reporter gene assay; assay type: functional, organism-based, Hepacivirus hominis; conditions: genotype 1a clinical isolate RO-33, 96 h
[8] = Half life in Wistar/Han rat at 3 mg/kg, iv; assay type: ADME, organism-based; set-up: dose 3 mg/kg, route intravenous; conditions: in vivo; procedure, shortened: as §1
Hepatitis C virus [9] = assay: Antiviral activity against Hepatitis C virus genotype 1a clinical isolate RO-28 expressing NS5B assessed as inhibition of viral replication after 4 days by luciferase reporter gene assay; assay type: functional, organism-based, Hepacivirus hominis; conditions: genotype 1a clinical isolate RO-28, 96 h
Hepatitis C virus [10] = assay: Antiviral activity against Hepatitis C virus genotype 1a H77 expressing NS5B assessed as inhibition of viral replication after 4 days by luciferase reporter gene assay; assay type: functional, organism-based, Hepacivirus hominis; conditions: genotype 1a H77, 96 h
Hepatitis C virus [11] = assay: Antiviral activity against Hepatitis C virus genotype 1b clinical isolate RO-9 expressing NS5B assessed as inhibition of viral replication after 4 days by luciferase reporter gene assay; assay type: functional, organism-based, Hepacivirus hominis; conditions: genotype 1b clinical isolate RO-9, 96 h
Hepatitis C virus [12] = assay: Antiviral activity against Hepatitis C virus genotype 1a H77 infected in human 2209-23 cells after 72 hrs by luciferase reporter gene assay; assay type: functional, organism-based, Hepacivirus hominis; conditions: genotype 1a H77, 2209-23, 72 h
[13] = Cmax in Wistar/Han rat at 30 mg/kg, po of compound as aqueous suspension; assay type: ADME, organism-based; set-up: dose 30 mg/kg, route oral; conditions: in vivo
Hepatitis C virus [14] = assay: Antiviral activity against Hepatitis C virus genotype 1a H77 infected in human 2209-23 cells after 72 hrs by luciferase reporter gene assay in presence of 40% human serum; assay type: functional, organism-based, Hepacivirus hominis; conditions: genotype 1a H77, 2209-23, 72 h
Hepatitis C virus [15] = assay: Antiviral activity against Hepatitis C virus genotype 1b clinical isolate RO-1 expressing NS5B assessed as inhibition of viral replication after 4 days by luciferase reporter gene assay; assay type: functional, organism-based, Hepacivirus hominis; conditions: genotype 1b clinical isolate RO-1, 96 h
[16] = Drug uptake in Wistar/Han rat at 30 mg/kg, po of compound as aqueous suspension measured at 8 hrs; assay type: ADME, organism-based; set-up: dose 30 mg/kg, route oral; conditions: in vivo, read-out: Drug uptake
[17] = Cmax in Beagle dog at 3 mg/kg, po of compound as aqueous suspension; assay type: ADME, organism-based, Canis lupus familiaris; set-up: dose 3 mg/kg, route oral; conditions: in vivo
[18] = Clearance in Wistar/Han rat at 3 mg/kg, iv; assay type: ADME, organism-based; set-up: dose 3 mg/kg, route intravenous; conditions: in vivo; procedure, shortened: as §1
Hepatitis C virus [19] = assay: Ratio of EC50 for Hepatitis C virus genotype 1a H77 in presence of human serum to EC50 for Hepatitis C virus genotype 1a H77; assay type: functional, Hepacivirus hominis
Hepatitis C virus [20] = assay: Antiviral activity against Hepatitis C virus genotype 1b clinical isolate RO-3 expressing NS5B assessed as inhibition of viral replication after 4 days by luciferase reporter gene assay; assay type: functional, organism-based, Hepacivirus hominis; conditions: genotype 1b clinical isolate RO-3, 96 h
[21] = Thermodynamic solubility of the compound; assay type: physicochemical; conditions: read-out: Therm_solubility
Hepatitis C virus [22] = assay: Antiviral activity against Hepatitis C virus genotype 1b clinical isolate RO-2 expressing NS5B assessed as inhibition of viral replication after 4 days by luciferase reporter gene assay; assay type: functional, organism-based, Hepacivirus hominis; conditions: genotype 1b clinical isolate RO-2, 96 h
Hepatitis C virus [23] = assay: Antiviral activity against Hepatitis C virus genotype 1a clinical isolate RO-41 expressing NS5B assessed as inhibition of viral replication after 4 days by luciferase reporter gene assay; assay type: functional, organism-based, Hepacivirus hominis; conditions: genotype 1a clinical isolate RO-41, 96 h
Hepatitis C virus [24] = assay: Antiviral activity against Hepatitis C virus genotype 1b clinical isolate RO-8 expressing NS5B assessed as inhibition of viral replication after 4 days by luciferase reporter gene assay; assay type: functional, organism-based, Hepacivirus hominis; conditions: genotype 1b clinical isolate RO-8, 96 h
Hepatitis C virus [25] = assay: Antiviral activity against Hepatitis C virus genotype 1a clinical isolate RO-18 expressing NS5B assessed as inhibition of viral replication after 4 days by luciferase reporter gene assay; assay type: functional, organism-based, Hepacivirus hominis; conditions: genotype 1a clinical isolate RO-18, 96 h
Hepatitis C virus [26] = assay: Antiviral activity against Hepatitis C virus genotype 1b clinical isolate RO-10 expressing NS5B assessed as inhibition of viral replication after 4 days by luciferase reporter gene assay; assay type: functional, organism-based, Hepacivirus hominis; conditions: genotype 1b clinical isolate RO-10, 96 h
Hepatitis C virus [27] = assay: Antiviral activity against Hepatitis C virus genotype 1b clinical isolate RO-4 expressing NS5B assessed as inhibition of viral replication after 4 days by luciferase reporter gene assay; assay type: functional, organism-based, Hepacivirus hominis; conditions: genotype 1b clinical isolate RO-4, 96 h
Hepatitis C virus [28] = assay: Antiviral activity against Hepatitis C virus genotype 1a clinical isolate RO-34 expressing NS5B assessed as inhibition of viral replication after 4 days by luciferase reporter gene assay; assay type: functional, organism-based, Hepacivirus hominis; conditions: genotype 1a clinical isolate RO-34, 96 h
Hepatitis C virus [29] = assay: Antiviral activity against Hepatitis C virus genotype 1a clinical isolate RO-35 expressing NS5B assessed as inhibition of viral replication after 4 days by luciferase reporter gene assay; assay type: functional, organism-based, Hepacivirus hominis; conditions: genotype 1a clinical isolate RO-35, 96 h
[30] = Oral bioavailability in Beagle dog at 3 mg/kg of compound as aqueous suspension; assay type: ADME, organism-based, Canis lupus familiaris; conditions: in vivo
Hepatitis C virus [31] = assay: Antiviral activity against Hepatitis C virus genotype 1b clinical isolate RO-7 expressing NS5B assessed as inhibition of viral replication after 4 days by luciferase reporter gene assay; assay type: functional, organism-based, Hepacivirus hominis; conditions: genotype 1b clinical isolate RO-7, 96 h
Hepatitis C virus [32] = assay: Antiviral activity against Hepatitis C virus genotype 1b Con1 infected in human 2209-23 cells after 72 hrs by luciferase reporter gene assay in presence of 40% human serum; assay type: functional, organism-based, Hepacivirus hominis; conditions: isolate Con1, 2209-23, 72 h
[33] = Ratio of EC50 for Hepatitis C virus genotype 1a H77 to EC50 for Hepatitis C virus genotype 1b Con1; assay type: functional
Hepatitis C virus [34] = assay: Antiviral activity against Hepatitis C virus genotype 1a clinical isolate RO-24 expressing NS5B assessed as inhibition of viral replication after 4 days by luciferase reporter gene assay; assay type: functional, organism-based, Hepacivirus hominis; conditions: genotype 1a clinical isolate RO-24, 96 h
[35] = AUC (0 to infinity) in Beagle dog at 3 mg/kg, po of compound as aqueous suspension; assay type: ADME, organism-based, Canis lupus familiaris; set-up: time infinity, dose 3 mg/kg, route oral; conditions: plasma
[36] = Oral bioavailability in Wistar/Han rat at 30 mg/kg of compound as aqueous suspension; assay type: ADME, organism-based; conditions: in vivo
[37] = Drug uptake in Beagle dog at 3 mg/kg, po of compound as aqueous suspension measured at 8 hrs; assay type: ADME, organism-based, Canis lupus familiaris; set-up: dose 3 mg/kg, route oral; conditions: in vivo, read-out: Drug uptake
[38] = Volume of distribution at steady state in Beagle dog at 1 mg/kg, iv; assay type: ADME, organism-based, Canis lupus familiaris; set-up: dose 1 mg/kg, route intravenous; conditions: in vivo, read-out: Vdss; procedure, shortened: as §1
[39] = AUC (0 to infinity) in Wistar/Han rat at 30 mg/kg, po of compound as aqueous suspension; assay type: ADME, organism-based; set-up: time infinity, dose 30 mg/kg, route oral; conditions: plasma
Hepatitis C virus [40] = assay: Antiviral activity against Hepatitis C virus genotype 1b Con1 infected in human 2209-23 cells after 72 hrs by luciferase reporter gene assay; assay type: functional, organism-based, Hepacivirus hominis; conditions: isolate Con1, 2209-23, 72 h
Procedure, shortened: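 Stable GT-1b Con1 subgenomic replicon cell line expressing a renilla luciferase reporter, used as the readout of inhibition. EC50 from luciferase signal, n 2.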

For `COc1ccc(-c2cc(C(C)(C)C)c(OC)c3cc(N4CC[C@H](CNS(C)(=O)=O)C4)cnc23)c(=O)[nH]1`, which EC50 (Hepatitis C virus [1]) is on record?
The EC50 was 9.5 nM.

And the half-life [2]?
The half-life was 5.1 h.

And the “Ratio EC50” value (Hepatitis C virus [3])?
The value was 0.6.

What about the clearance [4] of the same compound?
The clearance was 4.4 mL/min/kg.

What about the Vd [5] of the same compound?
Its Vd is 2.3 L/kg.

What about the EC50 (Hepatitis C virus [6]) of the same compound?
Its EC50 is 1.2 nM.

What about the EC50 (Hepatitis C virus [7]) of the same compound?
Its EC50 is 0.7 nM.

And the half-life [8]?
The half-life was 5.6 h.

What about the EC50 (Hepatitis C virus [9]) of the same compound?
Its EC50 is 0.2 nM.

What about the EC50 (Hepatitis C virus [10]) of the same compound?
The EC50 was 0.65 nM.

What about the EC50 (Hepatitis C virus [11]) of the same compound?
Its EC50 is 3.5 nM.

And the EC50 (Hepatitis C virus [12])?
Its EC50 is 17 nM.

What about the Cmax [13] of the same compound?
The Cmax was 3800 ng/mL.

And the EC50 (Hepatitis C virus [14])?
Its EC50 is 10 nM.

What about the EC90 (Hepatitis C virus [14]) of the same compound?
The EC90 was 61 nM.

And the EC50 (Hepatitis C virus [15])?
Its EC50 is 0.3 nM.

What about the concentration at 8 h [16] of the same compound?
Its concentration at 8 h is 1790 ng/mL.

And the Cmax [17]?
The Cmax was 360 ng/mL.

And the clearance [18]?
The clearance was 13.8 mL/min/kg.

What about the “Ratio EC50” value (Hepatitis C virus [19]) of the same compound?
The value was 0.6.

What about the EC50 (Hepatitis C virus [20]) of the same compound?
The EC50 was 6.1 nM.

And the solubility thermodynamic [21]?
The solubility thermodynamic was 39 µg/mL (≈ 75.8 µM).

And the EC50 (Hepatitis C virus [22])?
Its EC50 is 4 nM.

What about the EC50 (Hepatitis C virus [23]) of the same compound?
The EC50 was 0.27 nM.

And the EC50 (Hepatitis C virus [24])?
The EC50 was 0.33 nM.

What about the EC50 (Hepatitis C virus [25]) of the same compound?
The EC50 was 0.5 nM.

And the EC50 (Hepatitis C virus [26])?
The EC50 was 1.67 nM.

What about the EC50 (Hepatitis C virus [27]) of the same compound?
Its EC50 is 0.8 nM.

What about the EC50 (Hepatitis C virus [28]) of the same compound?
Its EC50 is 0.4 nM.

What about the EC50 (Hepatitis C virus [29]) of the same compound?
The EC50 was 0.5 nM.

What about the bioavailability [30] of the same compound?
Its bioavailability is 36%.

What about the EC50 (Hepatitis C virus [31]) of the same compound?
The EC50 was 3.05 nM.

And the EC50 (Hepatitis C virus [32])?
Its EC50 is 7.5 nM.

What about the EC90 (Hepatitis C virus [32]) of the same compound?
Its EC90 is 44 nM.

What about the “Ratio EC50” value [33] of the same compound?
Its value is 1.4.

What about the EC50 (Hepatitis C virus [34]) of the same compound?
The EC50 was 2.5 nM.

And the AUC(0-inf) [35]?
Its AUC(0-inf) is 4200 ng·h/mL.

What about the bioavailability [36] of the same compound?
The bioavailability was 100%.

What about the concentration at 8 h [37] of the same compound?
The concentration at 8 h was 210 ng/mL.

And the Vd [38]?
The Vd was 1.5 L/kg.

And the AUC(0-inf) [39]?
Its AUC(0-inf) is 37000 ng·h/mL.

What about the EC50 (Hepatitis C virus [40]) of the same compound?
Its EC50 is 12 nM.
